Compound activity deposited in PubChem by several laboratories.
STAT1 blocker – inhibitors of IFN-gamma induced STAT1 signaling; actives 0.35% (n = 200,000); NIH 3T3 STAT1-luciferase reporter, luminescence; inhibition, % at 5.5 µM;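 active means inhibition above a set limit, the mean inhibition across all tested compounds plus 3 SD, cut at about 34% in these data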
APP 5'UTR act – APP 5'UTR luciferase reporter activation. SH-SY5Y APP 5'UTR luciferase reporter, luminescence; zero percent = DMSO vehicle wells. activation, % at 2 µM. actives 1% (n = 190,000). AID 1276;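 active means activation above a set limit, based on mean plus 3 SD of controls, cut at about 140% in these data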
STAT3 act – increases IL-6 driven STAT3 reporter signal. U3A cells, IL-6 STAT3-luciferase reporter, luminescence; 100% = signal with IL-6 EC80 alone. activation (% of control), % at 5.6 µM. actives 0.91% (n = 190,000). AID 871;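 active means activation above the screen-wide mean of compound activation plus 3 SD, cut at about 130% in these data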
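Material: STAT3-luciferase reporter U3A cells. Controls: IL-6-treated wells, 100% activation. Read-out: % activation versus median of IL-6-stimulated wells. Probe or stimulus: IL-6 stimulus at 33 ng/mL final. Timing: compound 1 h, then IL-6 6 h at 37 °C. Signal: reporter luminescence signal.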
STAT3 inh – STAT3 signaling inhibition. U3A cells, IL-6 STAT3-luciferase reporter, luminescence; host cell line lacks STAT1. inhibition, % at 5.5 µM. actives 0.89% (n = 190,000). AID 862;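 active means inhibition above the mean inhibition across all screened compounds plus 3 SD, cut at about 44% in these data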
STAT1 act – STAT1 signaling activation. NIH 3T3 STAT1-luciferase reporter, IFN-gamma, luminescence; 100% = IFN-gamma alone, no compound. activation (% of control), % at 5.5 µM. actives 2.6% (n = 200,000). AID 932;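 active means activation above the screen-wide mean activation plus 3 SD, cut at about 130% in these data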
NF-kB expr up – NF-kB expression increase, human neuronal cells. fold change at 12.5 µM. NF-kB reporter expression; hits give high values. actives 1.6% (n = 190,000); in the data active means fold change above about 3.3
STAT1 activ conf – STAT1 activation, confirmation assay; shares compounds with STAT1 act; NIH 3T3 STAT1-luciferase reporter, IFN-gamma potentiation, luminescence; 100% = IFN-gamma EC80 alone, no compound; activation (% of control), % at 5.7 µM; actives 97% (n = 1,200);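 active means activation above a set limit carried over from the earlier primary STAT1 screen, cut at about 140% in these data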
NFkB act STAT1ct – counter-screen for STAT1 activators: NF-kappaB activation | shares compounds with STAT1 act | actives 43% (n = 1,200) | activation (% of control), % at 5.7 µM | HEK293T NF-kB luciferase reporter, TNF-alpha stimulated, luminescence; 100% = TNF-alpha with vehicle only | AID 1306;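 active means activation above the mean of solvent-only control wells plus 3 SD, set per campaign, cut at about 130% in these data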;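 further: TNF-alpha given at a submaximal dose yielding about 80% of full reporter signal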
STAT3 act 2 – human STAT3 activation in STAT1 activator counter-screen. shares compounds with STAT1 act. U3A cells STAT3-luciferase reporter, IL-6, luminescence; cells lack STAT1; 100 = IL-6 alone, no compound effect. activation (% of control), % at 5.7 µM. actives 46% (n = 1,200);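 active means activation above the solvent-only control well mean plus 3 SD, set per plate batch, cut at about 110% in these data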;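 further: higher means more STAT3 reporter activation so hits are non-selective activators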
Hits are given with their value; 0 = inactive; - = no result shown. A selection: hits, their analogues and other compounds. The true share with any hit is near 4.9%.

SMILES	STAT1 blocker	APP 5'UTR act	STAT3 act	STAT3 inh	STAT1 act	NF-kB expr up	STAT1 activ conf	NFkB act STAT1ct	STAT3 act 2
Cc1cc(Nc2ncc(Cl)cc2Cl)n(-c2ccccc2C)n1	0	0	0	0	0	0	-	-	-
COc1ccc(NC(=O)NN(C(=O)c2ccccc2)C(C)(C)C)cc1	0	0	0	0	0	0	-	-	-
COc1cc(C2C(C#N)=C(N)Oc3cc(O)ccc32)cc(OC)c1OC (stereo unspecified)	0	0	0	0	0	0	-	-	-
N#CCc1ccc(NC(=O)/C=C/c2ccc([N+](=O)[O-])o2)cc1	0	0	0	0	312	0	130	155	0
CC1(C)CC(=O)C2=C(C1)OC1=C(C(=O)CC(C)(C)C1)C2c1ccc(O)c([N+](=O)[O-])c1	0	0	0	0	0	0	-	-	-
COC(=O)c1c(CSc2ccc(C)c(C)c2)noc1C(=O)NCc1ccc(OC)cc1	0	0	0	0	0	0	-	-	-
COc1cc(NC(=O)c2ccccc2Cl)ccc1NC(=O)c1cccs1	0	0	0	0	153	0	181	134	0
COc1cccc(C(=O)Nc2nc(-c3ccncc3)cs2)c1	0	0	0	0	0	0	-	-	-
Nc1nccc(/C=C/c2c(F)cccc2Cl)n1	0	0	0	0	0	0	-	-	-
c1ccc(-n2cnc3cc(NCc4cccs4)ccc32)cc1	0	205	0	0	169	0	249	133	0
Fc1cccc(NCc2cn3ccccc3n2)c1	0	0	0	0	169.4	4.25	193.6	0	112.6
Cc1ccc(C(=O)Nc2nc3c(s2)CCCC3)o1	0	166	0	0	155	7.3	209	0	0
CC(C)(C)C(=O)c1cnc(Nc2ccccc2Cl)s1	0	0	0	0	158	5.1	204	0	111
O=C(Nc1nnc(C23CC4CC(CC(C4)C2)C3)s1)c1ccco1	0	0	0	0	151.7	0	190.3	0	120.2
CC(C)C(=O)OCC(=O)Nc1ccc(N=Nc2ccccc2)cc1	0	170	0	0	151	5.1	184	140	117
Cc1c(CCOC(=O)C23CC4CC(CC(C4)C2)C3)sc[n+]1CC#N	0	0	0	0	0	0	-	-	-
Cc1ccc(NC(=O)C(=O)Nc2ccc(C)cn2)nc1	0	0	0	0	0	0	-	-	-
CC(=O)Nc1cccc(/C(C)=N/Nc2nc3ccccc3s2)c1	0	160	0	0	198	0	200	139	122
Cc1cccnc1CCNC(=O)CC1C(=O)NCCN1CC1CCCCC1 (stereo unspecified)	0	0	0	0	0	0	-	-	-
COc1ccc(CNC(=O)C(c2ccncc2)N(C(=O)Cc2cccs2)c2ccccc2)cc1 (stereo unspecified)	0	-	0	0	0	0	-	-	-
CN(C)/C=C/C(=O)c1ccc(Cl)s1	0	0	0	0	0	0	-	-	-
O=c1c(C=NCCN2CCNCC2)c(-c2ccccc2)[nH]n1-c1ccc([N+](=O)[O-])cc1	0	0	0	0	167.9	0	145.4	0	120.2
CCOc1ccc2nc(NC(=O)CS(=O)(=O)c3ccccc3)sc2c1	0	0	0	0	0	0	-	-	-
COc1ccc(/C(N)=N/OC(=O)c2cccs2)cc1OC	0	0	0	0	159	0	140	0	0
C(=N\N=C\c1ccccc1)/c1ccccc1	0	0	0	0	158	0	186	145	0
CNC(=O)c1c(Cl)cnn1-c1ccc(C)cc1	0	0	0	0	161.1	0	164.4	138.1	114.4
